Assay results published in ChEMBL document CHEMBL4138064, “Diazabicyclo analogues of maraviroc: synthesis, modeling, NMR studies and antiviral activity” (Medchemcomm, 2017).
Active and inactive are the calls of the source. The rule behind the calls is not given here.

What was measured:
[1] = system: Human immunodeficiency virus 1; assay: Antiviral activity against CCR5-dependent HIV1 SF162 infected in human TZM-bl cells assessed as reduction in virus infection incubated for 48 hrs by luciferase reporter gene based viral neutralization assay; assay type: functional; conditions: Human immunodeficiency virus 1, SF162, TZM-bl
In short: (§1)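 Env-pseudotyped viruses made in 293T cells by proviral DNA transfection and titred by luciferase in TZM-bl cells. 200 TCID50 of virus preincubated 1 h at 37 °C with serially diluted compound (10 to 0.001 μM) in D-MEM/10% FBS. 10^4 TZM-bl cells per well with 15 μg/mL DEAE-dextran were then added, 37 °C, 48 h and 72 h. Four replicates per point. Luciferase read-out.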

[2] = system: Human immunodeficiency virus 1; assay: Antiviral activity against CCR5-dependent HIV1 clade B isolate QH0692 infected in human TZM-bl cells assessed as reduction in virus infection incubated for 48 hrs by luciferase reporter gene based viral neutralization assay; assay type: functional; conditions: Human immunodeficiency virus 1, clade B isolate QH0692, TZM-bl; in short: as §1
[3] = system: Human immunodeficiency virus 1; assay: Antiviral activity against CCR5-dependent HIV1 clade B isolate 6535 infected in human TZM-bl cells assessed as reduction in virus infection incubated for 48 hrs by luciferase reporter gene based viral neutralization assay; assay type: functional; conditions: Human immunodeficiency virus 1, clade B isolate 6535, TZM-bl; in short: as §1
[4] = system: Human immunodeficiency virus 1; assay: Antiviral activity against CCR5-dependent HIV1 clade B isolate PVO infected in human TZM-bl cells assessed as reduction in virus infection incubated for 48 hrs by luciferase reporter gene based viral neutralization assay; assay type: functional; conditions: Human immunodeficiency virus 1, clade B isolate PVO; in short: as §1
[5] = system: Human immunodeficiency virus 1; assay: Antiviral activity against CCR5-dependent HIV1 clade B isolate AC10 infected in human TZM-bl cells assessed as reduction in virus infection incubated for 48 hrs by luciferase reporter gene based viral neutralization assay; assay type: functional; conditions: Human immunodeficiency virus 1, clade B isolate AC10, 48 h; in short: as §1
[6] = system: Human immunodeficiency virus 1; assay: Antiviral activity against CCR5-dependent HIV1 cladC isolate ZM214 infected in human TZM-bl cells assessed as reduction in virus infection incubated for 48 hrs by luciferase reporter gene based viral neutralization assay; assay type: functional; conditions: Human immunodeficiency virus 1, cladC isolate ZM214, TZM-bl; in short: as §1
[7] = system: Vesicular stomatitis virus; assay: Antiviral activity against VSV G SVA.MLV#922 infected in human TZM-bl cells assessed as reduction in virus infection incubated for 48 hrs by luciferase reporter gene based viral neutralization assay; assay type: functional; conditions: G SVA.MLV#922, TZM-bl; in short: as §1
[8] = system: Human immunodeficiency virus 1; assay: Antiviral activity against CXCR4-dependent HIV1 HXB2 infected in human TZM-bl cells assessed as reduction in virus infection incubated for 48 hrs by luciferase reporter gene based viral neutralization assay; assay type: functional; conditions: Human immunodeficiency virus 1, HXB2, TZM-bl; in short: as §1
[9] = system: Human immunodeficiency virus 1; assay: Antiviral activity against CCR5-dependent HIV1 SF162 infected in human TZM-bl cells assessed as reduction in virus infection incubated for 72 hrs by luciferase reporter gene based viral neutralization assay; assay type: functional, organism-based
In short: (§2)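 Single-round infection of TZM-bl cells with env-pseudotyped virus at 200 TCID50, preincubated 1 h at 37 °C with serial compound dilutions (10 to 0.001 μM) in D-MEM with 10% FBS. TZM-bl cells (10^4/well) carrying 15 μg/mL DEAE-dextran were then added and cultured 48 and 72 h at 37 °C, 5% CO2. Luciferase RLU were read in four replicates per point. IC90 was the 90% RLU drop versus virus-only wells, minus cell-only background.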

[10] = system: Human immunodeficiency virus 1; assay: Antiviral activity against CCR5-dependent HIV1 clade B isolate QH0692 infected in human TZM-bl cells assessed as reduction in virus infection incubated for 72 hrs by luciferase reporter gene based viral neutralization assay; assay type: functional, organism-based; in short: as §2
[11] = system: Human immunodeficiency virus 1; assay: Antiviral activity against CCR5-dependent HIV1 clade B isolate 6535 infected in human TZM-bl cells assessed as reduction in virus infection incubated for 72 hrs by luciferase reporter gene based viral neutralization assay; assay type: functional, organism-based; in short: as §2
[12] = system: Human immunodeficiency virus 1; assay: Antiviral activity against CCR5-dependent HIV1 clade B isolate PVO infected in human TZM-bl cells assessed as reduction in virus infection incubated for 72 hrs by luciferase reporter gene based viral neutralization assay; assay type: functional, organism-based; in short: as §2
[13] = system: Human immunodeficiency virus 1; assay: Antiviral activity against CCR5-dependent HIV1 clade B isolate AC10 infected in human TZM-bl cells assessed as reduction in virus infection incubated for 72 hrs by luciferase reporter gene based viral neutralization assay; assay type: functional, organism-based; in short: as §2
[14] = system: Human immunodeficiency virus 1; assay: Antiviral activity against CCR5-dependent HIV1 cladC isolate ZM214 infected in human TZM-bl cells assessed as reduction in virus infection incubated for 72 hrs by luciferase reporter gene based viral neutralization assay; assay type: functional, organism-based; in short: as §2
[15] = system: Vesicular stomatitis virus; assay: Antiviral activity against VSV G SVA.MLV#922 infected in human TZM-bl cells assessed as reduction in virus infection incubated for 72 hrs by luciferase reporter gene based viral neutralization assay; assay type: functional, organism-based; in short: as §1
[16] = system: Human immunodeficiency virus 1; assay: Antiviral activity against CXCR4-dependent HIV1 HXB2 infected in human TZM-bl cells assessed as reduction in virus infection incubated for 72 hrs by luciferase reporter gene based viral neutralization assay; assay type: functional, organism-based; in short: as §2
TZM [17] = assay: Toxicity in human TZM-bl cells assessed as reduction in cell proliferation at 10 uM incubated for 48 hrs by trypan blue staining based assay
TZM [18] = assay: Toxicity in human TZM-bl cells assessed as reduction in cell proliferation at 10 uM incubated for 72 hrs by trypan blue staining based assay

Structure (SMILES)	IC90 [1] [nM]	IC90 [2] [nM]	IC90 [3] [nM]	IC90 [4] [nM]	IC90 [5] [nM]	IC90 [6] [nM]	IC90 [7] [nM]	IC90 [8] [nM]	Activity [9]	Activity [10]	Activity [11]	Activity [12]	Activity [13]	Activity [14]	Activity [15]	Activity [16]	Activity (TZM [17])	Activity (TZM [18])
Cc1nnc(C(C)C)n1[C@H]1C[C@H]2CC[C@@H](C1)N2CC[C@H](NC(=O)C1CCC(F)(F)CC1)c1ccccc1 [MARAVIROC]	80 to 470	80 to 470	80 to 470	80 to 470	80 to 470	80 to 470	> 10000	> 10000	Active	Active	Active	Active	Active	Active	Active	Active		
Cc1nnc(C(C)C)n1N1CC2CCC(C1)N2CC[C@H](NC(=O)C1CCC(F)(F)CC1)c1ccccc1	20 to 1520	20 to 1520	20 to 1520	20 to 1520	20 to 1520	20 to 1520	> 10000	> 10000	Active	Active	Active	Active	Active	Active	Active	Active	Non-Toxic	Non-Toxic
Cc1nnc(C(C)C)n1N1CC2CCCC(C1)N2CC[C@H](NC(=O)C1CCC(F)(F)CC1)c1ccccc1	90 to 3540	90 to 3540	90 to 3540	90 to 3540	90 to 3540	90 to 3540	> 10000	> 10000	Active	Active	Active	Active	Active	Active	Active	Active	Non-Toxic	Non-Toxic
Cc1nnc(C(C)C)n1[C@@H]1C[C@H]2CC[C@@H](C1)N2CC[C@H](NC(=O)C1CCC(F)(F)CC1)c1ccccc1 [MARAVIROC]																	Non-Toxic	Non-Toxic
